Experimental data as given in ChEMBL document CHEMBL3352721, “Identification, optimization, and pharmacology of acylurea GHS-R1a inverse agonists” (J Med Chem, 2014).
Values after ≈ are worked out from the molar mass of the structure shown. Active and inactive are the calls of the source. The calls are words filed in the database; no cut-off is given here.

Legend:
[1] = Cmax in beagle dog at 1 mg/kg, po; format: ADME, organism-based, Canis lupus familiaris; set-up: dose 1 mg/kg, route oral; details: in vivo
How it was run: (§1)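 Oral gavage in male HW rats, beagle dogs or CD-1 mice, vehicle Pluronic F127 in water. EDTA plasma was collected over 24 h and quantified by LC/MS/MS after acetonitrile precipitation. Cmax and bioavailability were obtained by non-compartmental analysis against IV data.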

[2] = Lipophilicity, logD of the compound; format: physicochemical; details: octanol/water
[3] = (§2) Oral bioavailability in Han-Wistar rat at 2 mg/kg; format: ADME, organism-based; details: Han-Wistar, in vivo; how it was run: as §1
[4] = Clearance in CD1 mouse at 2 mg/kg, iv; format: ADME, organism-based; set-up: dose 2 mg/kg, route intravenous; details: in vivo
How it was run: (§3)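 Male HW rats, beagle dogs or CD-1 mice received an IV bolus in 5% DMSO/95% hydroxypropyl-β-cyclodextrin (30% w/v). EDTA plasma was sampled over 24 h and assayed by LC/MS/MS after acetonitrile protein precipitation. CL and Vss were obtained by non-compartmental analysis.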

[5] = Unbound fraction in Han-Wistar rat plasma; format: ADME, cell-free
[6] = system: Mus musculus; assay: Increase in food intake in po dosed C57Bl6j mouse free feeding model measured over 24 hrs period; format: functional
How it was run: (§4)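 Male mice (C57Bl6j, GHSr1-/- or wild-type littermates) were acclimatized 3 weeks to reversed light-dark, then individually housed 7 days and grouped (n=10-12) by baseline intake and body weight. Suspensions in 1% Pluronic F127 or vehicle were gavaged at 10 mL/kg about 1 h before dark onset. Pre-weighed food was reweighed at 2, 4, 6 and 24 h.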

[7] = Ratio of plasma concentration in C57Bl6j mouse free feeding model at 30 mg/kg, po after 1 hr to IC50 for mouse GHS-R1a expressed in HEK cell membranes; format: ADME, organism-based, HEK293; set-up: dose 30 mg/kg, route oral; details: in vivo
How it was run: (§5)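 Male mice were kept on a reversed light cycle and given a 1% Pluronic F127 suspension orally (10 mL/kg) about 1 h before dark. Plasma exposure was corrected for mouse plasma protein binding and divided by mouse GHS-R1a binding IC50. Binding was 20 pM [125I]ghrelin displacement on HEK membranes, 60 min rt, pH 7.4, read by gamma counting.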

[8] = Volume of distribution at steady state in CD1 mouse at 2 mg/kg, iv; format: ADME, organism-based; set-up: dose 2 mg/kg, route intravenous; details: in vivo, read-out: Vdss; how it was run: as §3
[9] = Cmax in Han-Wistar rat at 2 mg/kg, po; format: ADME, organism-based; set-up: dose 2 mg/kg, route oral; details: in vivo; how it was run: as §1
[10] = Oral bioavailability in CD1 mouse at 5 mg/kg; format: ADME, organism-based; details: in vivo; how it was run: as §1
[11] = Oral bioavailability in beagle dog at 1 mg/kg; format: ADME, organism-based, Canis lupus familiaris; details: in vivo; how it was run: as §1
[12] = Clearance in Han-Wistar rat at 2 mg/kg, iv; format: ADME, organism-based; set-up: dose 2 mg/kg, route intravenous; details: in vivo; how it was run: as §3
[13] = system: Mus musculus; assay: Increase in food intake in po dosed C57Bl6j mouse free feeding model measured in 2 hrs intervals; format: functional, organism-based; how it was run: as §4
[14] = Displacement of [125I]human ghrelin from mouse GHS-R1a expressed in HEK cell membranes after 60 mins by gamma counting method; details: hek293
How it was run: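 HEK cell membranes stably overexpressing mouse or rat GHS-R1a (4 µg/well) incubated 60 min at rt with 20 pM [125I]human ghrelin and competing compound. Buffer: 50 mM Tris-HCl, 5 mM MgCl2, 0.01% BSA, pH 7.4, plus 10 µM methyl arachidonyl fluorophosphonate. Stopped by filtration over PEI-soaked GF/C filters with ice-cold washes, then gamma counting. IC50 is the mean of ≥2 independent determinations.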

[15] = Volume of distribution at steady state in Han-Wistar rat at 2 mg/kg, iv; format: ADME, organism-based; set-up: dose 2 mg/kg, route intravenous; details: in vivo, read-out: Vdss; how it was run: as §3
[16] = Clearance in beagle dog at 1 mg/kg, iv; format: ADME, organism-based, Canis lupus familiaris; set-up: dose 1 mg/kg, route intravenous; details: in vivo; how it was run: as §3
[17] = system: MDR1; assay: Apparent permeability in MDCK cells expressing MDR1 at 10 uM assessed as apical to basolateral side transport; format: ADME, cell-based, Canis lupus familiaris; details: dog
How it was run: (§6)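 MDCK-MDR1 monolayers incubated with compound at 10 µM; permeability measured in both A→B and B→A directions, giving Papp A-B (x10^6 cm/s) and the efflux ratio.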

[18] = Ratio of plasma concentration in C57Bl6j mouse free feeding model at 30 mg/kg, po after 2 hrs to IC50 for mouse GHS-R1a expressed in HEK cell membranes; format: ADME, organism-based, HEK293; set-up: dose 30 mg/kg, route oral; details: in vivo; how it was run: as §5
[19] = molecular target: Growth hormone secretagogue receptor type 1 (Homo sapiens, UniProt Q92847); assay: Displacement of [125I]human ghrelin from human GHS-R1a expressed in HEK cell membranes after 60 mins by gamma counting method; set-up: species or system HEK293
Chain of Growth hormone secretagogue receptor type 1 (Q92847 whole entry): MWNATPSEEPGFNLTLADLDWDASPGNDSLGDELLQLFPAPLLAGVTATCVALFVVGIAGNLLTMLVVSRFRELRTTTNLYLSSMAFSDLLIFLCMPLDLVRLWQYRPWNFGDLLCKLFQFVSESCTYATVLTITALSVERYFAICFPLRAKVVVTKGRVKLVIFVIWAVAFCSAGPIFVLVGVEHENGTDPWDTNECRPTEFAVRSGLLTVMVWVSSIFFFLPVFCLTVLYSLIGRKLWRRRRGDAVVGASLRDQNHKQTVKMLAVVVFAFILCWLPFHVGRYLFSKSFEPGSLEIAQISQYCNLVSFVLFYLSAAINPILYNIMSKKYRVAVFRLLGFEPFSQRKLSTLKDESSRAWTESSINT

[20] = system: MDR1; assay: Efflux ratio in MDCK cells expressing MDR1 at 10 uM; format: ADME, cell-based, Canis lupus familiaris; details: dog; how it was run: as §6
[21] = Cmax in CD1 mouse at 5 mg/kg, po; format: ADME, organism-based; set-up: dose 5 mg/kg, route oral; details: in vivo; how it was run: as §1
[22] = Volume of distribution at steady state in beagle dog at 1 mg/kg, iv; format: ADME, organism-based, Canis lupus familiaris; set-up: dose 1 mg/kg, route intravenous; details: in vivo, read-out: Vdss; how it was run: as §3
[23] = molecular target: Growth hormone secretagogue receptor type 1 (Rattus norvegicus) (UniProt O08725); assay: Displacement of [125I]human ghrelin from rat GHS-R1a expressed in HEK cell membranes after 60 mins by gamma counting method; details: hek293
Chain of Growth hormone secretagogue receptor type 1 (Rattus norvegicus) (O08725 whole entry, looked up): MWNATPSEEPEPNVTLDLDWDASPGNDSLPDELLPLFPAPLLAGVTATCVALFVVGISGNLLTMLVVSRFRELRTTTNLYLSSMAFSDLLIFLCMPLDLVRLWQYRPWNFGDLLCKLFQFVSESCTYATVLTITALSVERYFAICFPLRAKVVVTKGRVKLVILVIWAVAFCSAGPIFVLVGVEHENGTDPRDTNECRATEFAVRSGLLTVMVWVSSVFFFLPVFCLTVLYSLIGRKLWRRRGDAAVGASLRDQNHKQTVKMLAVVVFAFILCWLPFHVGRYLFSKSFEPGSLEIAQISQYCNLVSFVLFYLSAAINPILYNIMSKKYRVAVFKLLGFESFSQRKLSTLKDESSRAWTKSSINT

[24] = Aqueous solubility at pH 7.4 under thermodynamic conditions; format: physicochemical; details: buffer, read-out: Therm_solubility
How it was run: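 Thermodynamic solubility measured from solid samples in aqueous medium at pH 7.4.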

[25] = Unbound fraction in beagle dog plasma; format: ADME, cell-free, Canis lupus familiaris
[26] = Unbound fraction in CD1 mouse plasma; format: ADME, cell-free
[27] = Ratio of plasma concentration in C57Bl6j mouse free feeding model at 30 mg/kg, po after 6 hrs to IC50 for mouse GHS-R1a expressed in HEK cell membranes; format: ADME, organism-based, HEK293; set-up: dose 30 mg/kg, route oral; details: in vivo; how it was run: as §5
[28] = molecular target: Sodium-dependent dopamine transporter (Homo sapiens, UniProt Q01959); assay: Inhibition of DAT (unknown origin)
Chain of Sodium-dependent dopamine transporter (Q01959 whole entry): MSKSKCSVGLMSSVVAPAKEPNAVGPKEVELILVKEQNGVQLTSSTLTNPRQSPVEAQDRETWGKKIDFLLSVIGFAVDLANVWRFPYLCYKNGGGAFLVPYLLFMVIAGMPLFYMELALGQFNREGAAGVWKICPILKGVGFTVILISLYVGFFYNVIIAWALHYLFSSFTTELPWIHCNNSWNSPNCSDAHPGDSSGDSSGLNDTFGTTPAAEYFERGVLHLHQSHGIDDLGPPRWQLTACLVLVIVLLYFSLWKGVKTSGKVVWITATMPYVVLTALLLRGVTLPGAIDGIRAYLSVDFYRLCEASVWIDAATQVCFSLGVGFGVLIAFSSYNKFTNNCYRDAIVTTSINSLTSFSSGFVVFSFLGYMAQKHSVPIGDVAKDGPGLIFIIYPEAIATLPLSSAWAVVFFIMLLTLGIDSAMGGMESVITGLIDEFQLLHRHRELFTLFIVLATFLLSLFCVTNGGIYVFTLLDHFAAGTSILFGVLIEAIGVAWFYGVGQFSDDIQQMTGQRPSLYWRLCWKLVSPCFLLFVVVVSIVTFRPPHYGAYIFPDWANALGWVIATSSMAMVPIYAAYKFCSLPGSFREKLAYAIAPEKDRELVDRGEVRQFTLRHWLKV

[29] = system: Rattus norvegicus; assay: as §2; format: ADME, organism-based; details: in vivo; how it was run: as §1
[30] = molecular target: Neuronal acetylcholine receptor subunit alpha-4 (Homo sapiens, UniProt P43681); assay: Inhibition of alpha4 nAChR (unknown origin)
Chain of Neuronal acetylcholine receptor subunit alpha-4 (P43681 whole entry): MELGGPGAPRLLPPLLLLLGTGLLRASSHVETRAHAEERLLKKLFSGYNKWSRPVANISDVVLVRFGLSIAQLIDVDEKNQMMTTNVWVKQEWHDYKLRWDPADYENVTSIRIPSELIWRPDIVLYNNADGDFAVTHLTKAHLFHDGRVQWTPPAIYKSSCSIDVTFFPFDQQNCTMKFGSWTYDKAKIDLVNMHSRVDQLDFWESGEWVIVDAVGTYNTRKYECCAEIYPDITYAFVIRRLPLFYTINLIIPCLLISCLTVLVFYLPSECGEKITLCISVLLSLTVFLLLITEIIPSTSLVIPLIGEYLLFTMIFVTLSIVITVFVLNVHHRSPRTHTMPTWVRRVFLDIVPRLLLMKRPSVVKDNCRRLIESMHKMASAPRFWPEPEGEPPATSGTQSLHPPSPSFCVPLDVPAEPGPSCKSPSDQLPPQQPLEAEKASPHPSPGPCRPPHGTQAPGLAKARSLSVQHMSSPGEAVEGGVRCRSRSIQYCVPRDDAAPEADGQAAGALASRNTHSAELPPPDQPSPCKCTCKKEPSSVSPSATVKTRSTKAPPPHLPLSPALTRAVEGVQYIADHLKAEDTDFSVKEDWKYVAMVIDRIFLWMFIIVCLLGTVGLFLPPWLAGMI

[31] = Clearance in beagle dog at 2 mg/kg, iv; format: ADME, organism-based, Canis lupus familiaris; set-up: dose 2 mg/kg, route intravenous; details: in vivo; how it was run: as §3
[32] = Ratio of drug level in homogenized brain to plasma in CD1 mouse at 7 mg/kg, po measured after 6 hrs by LC-MS/MS method; format: ADME, organism-based; set-up: dose 7 mg/kg, route oral; details: read-out: BPR
How it was run: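 CD-1 mice dosed PO in 1% Pluronic F127. Drug was measured in homogenized brain and in plasma 6 h after dosing and expressed as a brain:plasma ratio. The free ratio used free fraction measured in mouse plasma and rat brain (brain slice or brain homogenate).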

[33] = Cmax in beagle dog at 2 mg/kg, po; format: ADME, organism-based, Canis lupus familiaris; set-up: dose 2 mg/kg, route oral; details: in vivo; how it was run: as §1
[34] = molecular target: Voltage-gated inwardly rectifying potassium channel KCNH2 (Homo sapiens, UniProt Q12809); assay: Inhibition of human ERG at 33 uM
Chain of Voltage-gated inwardly rectifying potassium channel KCNH2 (Q12809 whole entry): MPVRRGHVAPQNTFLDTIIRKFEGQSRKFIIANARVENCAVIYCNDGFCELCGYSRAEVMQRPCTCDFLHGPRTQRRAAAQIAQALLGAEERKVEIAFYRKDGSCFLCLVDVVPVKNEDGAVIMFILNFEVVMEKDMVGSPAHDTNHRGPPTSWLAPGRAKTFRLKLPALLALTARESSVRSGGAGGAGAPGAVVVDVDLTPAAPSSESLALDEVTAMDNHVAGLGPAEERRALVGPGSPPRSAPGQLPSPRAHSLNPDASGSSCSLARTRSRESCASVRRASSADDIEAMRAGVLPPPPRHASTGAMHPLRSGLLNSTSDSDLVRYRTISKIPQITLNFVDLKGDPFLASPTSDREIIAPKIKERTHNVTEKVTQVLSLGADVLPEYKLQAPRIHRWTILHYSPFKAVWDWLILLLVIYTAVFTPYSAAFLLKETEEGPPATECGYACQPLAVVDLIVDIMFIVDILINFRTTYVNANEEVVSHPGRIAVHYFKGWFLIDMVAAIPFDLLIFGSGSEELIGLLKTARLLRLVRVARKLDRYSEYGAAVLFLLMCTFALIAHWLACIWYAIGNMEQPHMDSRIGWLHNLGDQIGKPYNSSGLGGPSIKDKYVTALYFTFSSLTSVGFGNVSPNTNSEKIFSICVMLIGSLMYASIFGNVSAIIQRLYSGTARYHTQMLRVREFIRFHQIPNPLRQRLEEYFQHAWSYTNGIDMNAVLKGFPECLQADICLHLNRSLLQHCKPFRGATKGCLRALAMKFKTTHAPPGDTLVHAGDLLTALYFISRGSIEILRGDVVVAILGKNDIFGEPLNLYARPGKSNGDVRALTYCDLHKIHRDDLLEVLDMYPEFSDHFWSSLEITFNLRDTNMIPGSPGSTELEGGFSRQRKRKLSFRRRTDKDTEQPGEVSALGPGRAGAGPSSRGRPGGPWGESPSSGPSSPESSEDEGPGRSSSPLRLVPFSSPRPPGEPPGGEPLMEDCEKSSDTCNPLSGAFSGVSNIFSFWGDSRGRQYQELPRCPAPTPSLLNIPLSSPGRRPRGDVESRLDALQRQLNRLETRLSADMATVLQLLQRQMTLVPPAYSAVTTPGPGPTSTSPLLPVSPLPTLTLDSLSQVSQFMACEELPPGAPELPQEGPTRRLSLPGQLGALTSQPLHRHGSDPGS

[35] = Cmax in CD1 mouse at 7 mg/kg, po; format: ADME, organism-based; set-up: dose 7 mg/kg, route oral; details: in vivo; how it was run: as §1
[36] = Volume of distribution at steady state in beagle dog at 2 mg/kg, iv; format: ADME, organism-based, Canis lupus familiaris; set-up: dose 2 mg/kg, route intravenous; details: in vivo, read-out: Vdss; how it was run: as §3
[37] = Oral bioavailability in beagle dog at 2 mg/kg; format: ADME, organism-based, Canis lupus familiaris; details: in vivo; how it was run: as §1
[38] = system: Mus musculus; assay: Reduction in free feeding level in po dosed GHS-R1a knock out C57Bl6j mouse free feeding model measured over 6 hrs; format: functional, organism-based; how it was run: as §4
[39] = Cmax in CD1 mouse at 2 mg/kg, po by LC-MS/MS method; format: ADME, organism-based; set-up: dose 2 mg/kg, route oral; details: in vivo; how it was run: as §1
[40] = Oral bioavailability in CD1 mouse at 7 mg/kg; format: ADME, organism-based; details: in vivo; how it was run: as §1
[41] = system: Mus musculus; assay: Reduction in free feeding level in po dosed C57Bl6j mouse free feeding model measured in first 6 hrs; format: functional, organism-based; how it was run: as §4
[42] = system: Mus musculus; assay: Reduction in free feeding level in po dosed C57Bl6j mouse free feeding model measured over 24 hrs period; format: functional, organism-based; how it was run: as §4

CN1CCN(CCCS(=O)(=O)c2ccc3nc(NC(=O)NC(=O)c4ccccc4Cl)sc3c2)CC1
Cmax [1]: 200 nM | logD [2]: 1.8 | bioavailability [3]: 125% | clearance [4]: 35 mL/min/kg | fraction unbound [5]: 0.08 | Activity [6]: 19% | Ratio [7]: 310 | Vd [8]: 4.5 L/kg | Cmax [9]: 340 nM | bioavailability [10]: 40% | bioavailability [11]: 51% | clearance [12]: 24 mL/min/kg | Activity [13]: Active | IC50 [14]: 4.9 nM | Vd [15]: 4.9 L/kg | clearance [16]: 8.1 mL/min/kg | Papp A→B at 10 µM [17]: 7.1 ×10⁻⁶ cm/s | Ratio [18]: 220 | IC50 [19]: 1.3 nM | efflux ratio at 10 µM [20]: 4.2 | Cmax [21]: 710 nM | Vd [22]: 4 L/kg | IC50 [23]: 3.6 nM | solubility thermodynamic [24]: 280 µM (≈ 150 µg/mL) | fraction unbound [25]: 0.096 | fraction unbound [26]: 0.13 | Ratio [27]: 20

CN1CCC(S(=O)(=O)c2ccc3nc(NC(=O)NC(=O)c4cc(N5CCOCC5)ccc4Cl)sc3c2)CC1
Ki [28]: 290 nM | logD [2]: 2.3 | F [29]: 171% | Ki [30]: 52 nM | clearance [31]: 10 mL/min/kg | Kp at 6 h [32]: 0.21 | Cmax [33]: 1000 nM | clearance [4]: 1.8 mL/min/kg | inhibition (INH) [34]: Not Active | fraction unbound [5]: 0.002 | Vd [8]: 0.4 L/kg | Cmax [9]: 4500 nM | Cmax [35]: 8000 nM | Vd [36]: 0.4 L/kg | clearance [12]: 1.9 mL/min/kg | bioavailability [37]: 31% | IC50 [14]: 39 nM | Vd [15]: 0.7 L/kg | Activity [38]: inactive | Cmax [39]: 6500 nM | Papp A→B at 10 µM [17]: 5.4 ×10⁻⁶ cm/s | bioavailability [40]: 25% | Activity [41]: Active | Activity [42]: inactive | fraction unbound [25]: 0.016 | fraction unbound [26]: 0.009
